High-throughput results from PubChem BioAssay.
Most compounds without a hit are left out; they make up all but 2.6% or so of the library.
SENP1 FRET inh: blocks the human SENP1 SUMO protease catalytic domain. Q9P0U3. recombinant SENP1 catalytic domain, CyPet-SUMO1-YPet FRET cleavage. inhibition, % at 10 µM. 0.21% of 360,000 active;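 active = inhibition at least 30% at 10 µM, raw YFP signal under a set limit, fluorescence ratio 0.5 to 1.5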;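 note: 0% = enzyme with DMSO and 100% = no enzyme wells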
Target sequence (Q9P0U3 419-644 limits assumed): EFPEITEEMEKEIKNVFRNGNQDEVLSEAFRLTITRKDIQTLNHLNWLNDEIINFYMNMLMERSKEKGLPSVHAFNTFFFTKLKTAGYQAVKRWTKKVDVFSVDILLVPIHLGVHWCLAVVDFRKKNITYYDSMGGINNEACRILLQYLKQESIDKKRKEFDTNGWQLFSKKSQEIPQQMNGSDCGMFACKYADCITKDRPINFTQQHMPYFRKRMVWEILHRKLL
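System: Recombinant human SENP1 catalytic domain, His6-tagged | Incubation: Enzyme reaction for 50 min at room temperature, dark | Medium: Tris pH 8 with BME, BSA, NP40 and catalase | Also added: 25 nM SUMO1 FRET substrate | Compound: 10 µM single point, 0.5% DMSO | Measured by: FRET fluorescence in CFP and YFP emission channels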
SENP8 block-1: inhibitors of human SENP8 protease; Q96LD8; purified SENP8, Z-RLRGG-aminoluciferin cleavage, luminescence; inhibition, % at 10 µM; 1.2% of 330,000 active; in the data active = inhibition above about 50%
Target sequence (Q96LD8 whole entry, looked up): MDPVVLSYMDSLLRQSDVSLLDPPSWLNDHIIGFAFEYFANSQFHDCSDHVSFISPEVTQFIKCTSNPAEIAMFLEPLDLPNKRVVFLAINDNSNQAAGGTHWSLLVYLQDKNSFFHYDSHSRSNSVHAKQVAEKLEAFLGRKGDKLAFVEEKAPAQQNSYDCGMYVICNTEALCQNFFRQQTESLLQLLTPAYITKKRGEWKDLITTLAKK
SENP6 inh: SENP6 protease inhibition; Recombinant SENP6 catalytic domain, aminoluciferin luminescence; inhibition, % at 10 µM; 1.8% of 330,000 active; Q9GZR1;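 active = inhibition above about 50% at the single tested dose, limit read from the data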;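 note: plate controls were DMSO wells with enzyme for no effect and DMSO wells lacking enzyme for full effect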
SENP8 block-2: SENP8 (human) protease inhibition; Q96LD8; recombinant SENP8, Nedd8 substrate fluorescence; inhibition, % at 20 µM; 0.64% of 360,000 active; AID 602440; in the data active = inhibition mostly above about 40%, no sharp cut-off; inactive = mostly below about 27%
SENP7 block: inhibitors of human SENP7 protease. recombinant SENP7, Z-RLRGG-aminoluciferin luminescence, 40 min. inhibition, % at 5 µM. 1.5% of 330,000 active. AID 434973;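 active = inhibition above about 50% at the single test dose, limit read from the data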;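 note: plate controls were DMSO with enzyme for no effect and no enzyme buffer wells for full effect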
Platelet DG rel: platelet dense granule release activity | inhibition, %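 (compounds screened at 7.5 µM in platelet-rich plasma)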 | AID 1663 | 0.22% of 300,000 active | human platelet-rich plasma, SFLLRN dense granule ATP release, luminescence;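 active = mean replicate score, as percent of positive control, at or above 50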
SENP8 conf: human SENP8 inhibition, confirmed; inhibition, % at 12.5 µM; shares compounds with SENP7 block; 40% of 6,200 active; Recombinant SENP8, Z-RLRGG-aminoluciferin luminescence, 60 min;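 active = mean inhibition across replicates above about 50%, limit read from the data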
SENP6 confirm: human SENP6 inhibition, confirmed. shares compounds with SENP7 block. recombinant SENP6, Z-RLRGG-aminoluciferin luminescence. inhibition, % at 12.5 µM. 58% of 6,200 active. AID 488915
SENP7 conf: confirmation of human SENP7 protease inhibitors; shares compounds with SENP7 block; recombinant SENP7, Z-RLRGG-aminoluciferin luminescence, 40 min; inhibition, % at 12.5 µM; 69% of 6,200 active; AID 488917
Casp3 SENP sel: caspase-3 inhibition (SENP selectivity assay); shares compounds with SENP7 block; purified caspase-3, Z-DEVD-aminoluciferin luminescence, 60 min; inhibition, % at 12.5 µM; 60% of 6,200 active; AID 488918;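 active = mean inhibition above about 50%, limit read from the data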;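 note: plate controls were enzyme with DMSO for no effect and wells without caspase-3 for full effect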
SENP luc ctr: counter-screen for SENP inhibitors: luminescence interference; 39% of 6,200 active; inhibition, % at 12.5 µM; shares compounds with SENP7 block; AID 488919; Pre-incubated SENP8/Z-RLRGG-aminoluciferin, luciferase luminescence interference;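 active = mean inhibition above about 50% when retested at one dose, limit read from the data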;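 note: plate controls were DMSO wells with completed reaction for no effect and substrate without enzyme for full effect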
Numbers without * were called inactive; · = no result shown.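 Rule for the calls, unless noted: active = mean inhibition above about 50% in the one-dose retest (limit read from the data); inactive = the rest.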

SMILES	SENP1 FRET inh	SENP8 block-1	SENP6 inh	SENP8 block-2	SENP7 block	Platelet DG rel	SENP8 conf	SENP6 confirm	SENP7 conf	Casp3 SENP sel	SENP luc ctr
COc1cccc(C(=O)Nc2cccc(NC(=O)c3ccccc3Cl)c2)c1	1	4	24	1	0	-3	·	·	·	·	·
CN=c1scc(C)n1/N=C/c1ccc(O)c(O)c1O	-1	-10	26	14	-8	16	·	·	·	·	·
Cc1ccnc(NC(=O)c2ccc(Cl)s2)c1	2	67*	76*	6	72*	-6	76*	75*	93*	86*	77*
NNc1nc2c(-c3ccc(Cl)cc3)nnn2c2ccccc12	-40	48	85*	-479	45	4	-17	-11	-5	2	-4
Cc1nnc2sc(-c3cccc(F)c3)nn2c1=O	-2	70*	47	16	1	2	50*	63*	21	58*	-8
Cc1ccc([N+](=O)[O-])cc1N/C=C1\CCc2ccccc2C1=O	4	9	79*	-56	33	-1	5	1	-12	1	-5
O=C(COc1ccc(C(=O)NCc2cccnc2)cc1)Nc1cccc(C(F)(F)F)c1	-1	9	-1	2	-1	-2	·	·	·	·	·
O=C(CSC1=NS(=O)(=O)c2cc(Cl)ccc2N1)NCCc1ccccc1	2	-6	-3	-3	-9	-2	·	·	·	·	·
CN(C)S(=O)(=O)Oc1ccc(C(=O)Nc2ccc([N+](=O)[O-])cc2)cc1	1	-3	-3	22	6	3	·	·	·	·	·
CC1Cc2cc(/C=C3/SC(=S)NC3=O)ccc2O1 (stereo not drawn)	-14	67*	74*	22	2	-22	11	76*	84*	47	0
O=C1NC[C@H](Cc2ccccc2)N(C[C@@H]2CCCN2C[C@H](Cc2ccc(O)cc2)N2C[C@H](Cc3ccccc3)N(CCc3ccccc3)C(=O)C2=O)C1=O	0	·	·	2	·	·	·	·	·	·	·
O=C1c2ccccc2CN2C(=O)c3ccccc3CN12	0	1	-7	10	2	-2	·	·	·	·	·
Cc1nc2cc(NC(=O)c3ccc(N4C(=O)CCC4=O)cc3)ccc2s1	-1	-6	-39	3	-16	-5	·	·	·	·	·
CCN1C(=O)c2cccc3c(S(=O)(=O)Nc4ccccn4)ccc1c23	-48	-1	-10	-321	0	0	·	·	·	·	·
Cc1ccc(/C(N)=N/OC(=O)c2ccc(Cl)cc2Cl)cc1	2	49	79*	5	64*	-1	33	50*	84*	47	59*
O=C(CCC1CCCCC1)NCc1ccccn1	0	4	-6	7	1	12	·	·	·	·	·
O=C(Nc1cc(-c2ccccc2)[nH]n1)c1ccccc1	-2	59*	80*	1	62*	3	68*	62*	88*	63*	71*
COc1ccccc1/C=C/C(=O)Nc1cccc(S(=O)(=O)NC2=NCCCCC2)c1	-1	0	9	-28	1	-2	·	·	·	·	·
N#Cc1c(NC(=O)CSc2ncn[nH]2)sc2c1CCCCC2	1	68*	76*	16	33	6	27	83*	89*	23	48
COc1ccc(S(=O)(=O)Nc2cc(SCC(=O)O)c(O)c3ccccc23)cc1	0	51*	76*	40	31	3	30	59*	13	10	16
O=C(C1CCC1)N1CCc2cc(S(=O)(=O)NC3CCCc4ccccc43)ccc21 (stereo not drawn)	0	-3	5	14	97*	10	5	6	3	0	4
CCOC(=O)c1c(C)n(C)c2ccc(OC(=O)c3ccco3)cc12	1	3	-5	22	6	-1	·	·	·	·	·
CCn1nc([N+](=O)[O-])c(C(C#N)c2nc3cc(C(F)(F)F)ccc3s2)c(Cl)c1=O (stereo not drawn)	-9	15	21	24	10	2	·	·	·	·	·
O=C(NCc1ccccc1)c1c(F)c(F)c(F)c(F)c1F	0	52*	-1	16	9	·	-3	0	-5	-1	-3
C=C(C)c1sc(-c2ccc(Cl)cc2)nc1C	3	50	70*	-255	39	6	-7	41	85*	33	4
SMILES	SENP1 FRET inh	SENP8 block-1	SENP6 inh	SENP8 block-2	SENP7 block	Platelet DG rel	SENP8 conf	SENP6 confirm	SENP7 conf	Casp3 SENP sel	SENP luc ctr
O=C(Nc1ccc(Br)cc1)Nc1ccccc1Cl	2	68*	81*	19	94*	2	-2	68*	90*	38	3
CC(OC(=O)CCN=C1NS(=O)(=O)c2ccccc21)C(=O)Nc1ccc(S(N)(=O)=O)cc1 (stereo not drawn)	1	3	-15	9	-10	·	·	·	·	·	·
CC1CCc2nc(NC(=O)C3COc4ccccc4O3)sc2C1 (stereo not drawn)	0	45	75*	1	43	-2	72*	72*	91*	59*	28
Cc1occc1C(=O)Nc1sccc1C(N)=O	-13	-7	5	-67	-12	-7	·	·	·	·	·
CC(=O)C1=CCC(c2cccc3ccccc23)N(S(=O)(=O)c2ccc(C)cc2)C1 (stereo not drawn)	4	·	·	16	·	·	·	·	·	·	·
NS(=O)(=O)c1ccc(NC(=O)c2cc(=O)c3ccccc3o2)cc1	-2	-8	-34	7	-5	-1	·	·	·	·	·
CN(CC(=O)Nc1ccc(N2CCOCC2)cc1)C(=O)C12CC3CC(CC(C3)C1)C2	-1	-7	-18	16	-5	-6	·	·	·	·	·
Cc1cc(O)c(-c2cc(C(=O)Nc3cccnc3)[nH]n2)cc1C	0	-12	2	15	71*	-2	-3	-5	66*	46	-5
CC(C)(C)c1cc[n+](C2=C([O-])c3ccccc3C(=O)/C2=N\S(=O)(=O)c2cccs2)cc1	3	51*	66*	106*	35	11	51*	75*	39	6	-3
Cc1ccc(C(=O)OCC(=O)Nc2ccc3c(c2)OCO3)o1	0	-7	4	15	-5	0	·	·	·	·	·
CC1CCN(c2ccc(-c3cccc(NC(=O)c4ccco4)c3)nn2)CC1	0	59*	79*	-17	74*	5	66*	69*	88*	66*	38
CCN(C(=O)COC(=O)c1cccnc1Nc1cccc(C(F)(F)F)c1)C1CCS(=O)(=O)C1 (stereo not drawn)	1	50	63*	-42	72*	0	66*	64*	86*	50	64*
